From ChEMBL document CHEMBL3352233, “N-[6-(4-butanoyl-5-methyl-1H-pyrazol-1-yl)pyridazin-3-yl]-5-chloro-1-[2-(4-methylpiperazin-1-yl)-2-oxoethyl]-1H-indole-3-carboxamide (SAR216471), a novel intravenous and oral, reversible, and directly acting P2Y12 antagonist” (J Med Chem, 2014)

Key:
[1] = target: P2Y purinoceptor 12 (Homo sapiens, UniProt Q9H244); assay: Displacement of [33P]2MeS-ADP from P2Y12 receptor (unknown origin) transfected in CHO cells after 30 mins by scintillation counting analysis; format: cell-based
How it was run: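 P2Y12-expressing CHO cells (35 × 10³/sample) in PBS with 1 mM EDTA and 0.2% BSA are exposed to compound for 30 min. [³³P]2-MeS-ADP (0.16 nM) is then added for 15 min at 20 °C, in triplicate. Filtration separates free from bound ligand, followed by scintillation counting. Nonspecific binding uses 1 mM unlabeled ADP. IC50 comes from a four-parameter logistic fit with asymptotes fixed at 0 and 100. n = 2.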

[2] = Metabolic stability in rat liver microsomes assessed as compound metabolism after 20 mins incubation in presence of 1 mM NADPH; format: ADME; conditions: liver microsomes, read-out: Drug metabolism
How it was run: (§1)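 Hepatic microsomal fractions are incubated with compound for 20 min with 1 mM NADPH. Result is reported as % metabolized, i.e. 100 minus % unchanged compound.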

[3] = Metabolic stability in human liver microsomes assessed as compound metabolism after 20 mins incubation in presence of 1 mM NADPH; format: ADME; conditions: liver microsomes, read-out: Drug metabolism; how it was run: as §1
[4] = Permeability across human Caco2 cells; format: ADME, cell-based; conditions: Caco-2, read-out: permeability
How it was run: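 Permeation is measured across a Caco2 cell monolayer and reported in 10⁻⁷ cm·s⁻¹.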

P2Y purinoceptor 12, sequence (Q9H244 whole entry): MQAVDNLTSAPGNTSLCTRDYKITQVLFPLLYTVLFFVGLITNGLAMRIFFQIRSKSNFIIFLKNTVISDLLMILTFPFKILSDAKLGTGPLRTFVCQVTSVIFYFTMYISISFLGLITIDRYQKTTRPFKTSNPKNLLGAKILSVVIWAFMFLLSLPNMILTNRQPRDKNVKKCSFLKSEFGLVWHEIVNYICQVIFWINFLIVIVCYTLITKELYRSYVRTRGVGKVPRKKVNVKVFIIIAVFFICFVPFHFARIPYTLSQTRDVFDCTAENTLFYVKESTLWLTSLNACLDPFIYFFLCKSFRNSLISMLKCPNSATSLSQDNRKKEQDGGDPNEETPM

| Compound | IC50 [1] [nM] | also measured |
| --- | --- | --- |
| CCCC(=O)c1cnn(-c2ccc(NC(=O)c3cn(CC(=O)N4CCC(N)CC4)c4ccc(C)cc34)cc2)c1C | 71 | – |
| CCCC(=O)c1cnn(-c2ccc(NC(=O)c3cn(CC(=O)N4CCN(C)CC4)c4cc(Br)c(C)cc34)cc2)c1C | 118 | – |
| CCCC(=O)c1cnn(-c2ccc(NC(=O)c3cn(CC(=O)N4CCCCC4CN)c4ccc(C)cc34)cc2)c1C (configuration not stated) | 111 | – |
| CCCC(=O)c1cnn(-c2ccc(NC(=O)c3cn(CC(=O)NCCn4ccnc4)c4ccc(C)cc34)cc2)c1C | 61 | – |
| CCC(=O)c1cnn(-c2ccc(NC(=O)c3cn(CC(=O)N4CCN(C)CC4)c4ccc(Cl)cc34)cc2)c1C | 336 | metabolised at 20 min [2]: 25%; metabolised at 20 min [3]: 32% |
| CCCC(=O)c1cnn(-c2ccc(NC(=O)c3cn(CC(=O)N(C)CC4CCCN(C)C4)c4ccc(C)cc34)cc2)c1C (configuration not stated) | 84 | – |
| CCCC(=O)c1cnn(-c2ccc(NC(=O)c3cn(CC(=O)N4CCNC(C)C4)c4ccc(C)cc34)cc2)c1C (configuration not stated) | 46 | – |
| CCCC(=O)c1cnn(-c2ccc(NC(=O)c3cn(CC(=O)N4CCN5CCCC5C4)c4ccc(C)cc34)cc2)c1C (configuration not stated) | 76 | – |
| CCCC(=O)c1cnn(-c2ccc(NC(=O)c3cn(CC(=O)N4C[C@@H]5C[C@H]4CN5C)c4ccc(C)cc34)cc2)c1C | 70 | – |
| CCCC(=O)c1cnn(-c2ccc(NC(=O)c3cn(CC(=O)N4CCN(C)CC4)c4ccc(F)cc34)cc2)c1C | 142 | – |
| CCCC(=O)c1cnn(-c2ccc(NC(=O)c3cn(CC(=O)N4CCN(CCOC)CC4)c4ccc(C)cc34)cc2)c1C | 20 | metabolised at 20 min [2]: 32%; Papp [4]: 7.4 ×10⁻⁶ cm/s; metabolised at 20 min [3]: 53% |
| CCCC(=O)c1cnn(-c2ccc(NC(=O)c3cn(CC(=O)N4CCCC(N(C)C)C4)c4ccc(C)cc34)cc2)c1C (configuration not stated) | 73 | – |
| CCCC(=O)c1cnn(-c2ccc(NC(=O)c3cn(CC(=O)OC)c4ccc(C)cc34)cc2)c1C | 93 | – |
| CCCC(=O)c1cnn(-c2ccc(NC(=O)c3cn(CC(=O)N4CC5CCNC5C4)c4ccc(C)cc34)cc2)c1C (configuration not stated) | 117 | – |
| CCCC(=O)c1cnn(-c2ccc(NC(=O)c3cn(CC(=O)N4CC(C)N(C)C(C)C4)c4ccc(C)cc34)cc2)c1C (configuration not stated) | 28 | – |
| CCCC(=O)c1cnn(-c2ccc(NC(=O)c3cn(CC(=O)N4CCC(N(C)C)C4)c4ccc(C)cc34)cc2)c1C (configuration not stated) | 87 | – |

| Compound | IC50 [1] [nM] | also measured |
| --- | --- | --- |
| CCOC(=O)c1c(C)nn(-c2ccc(NC(=O)Nc3ccc(Cl)cc3)cc2)c1C | 1260 | – |
| CCCC(=O)c1cnn(-c2ccc(N(C)C(=O)c3cn(CC(=O)O)c4ccc(C)cc34)cc2)c1C | 304 | – |
| CCCC(=O)c1cnn(-c2ccc(NC(=O)c3cn(CC(=O)N4CC5CNCC5C4)c4ccc(C)cc34)cc2)c1C (configuration not stated) | 106 | – |
| CCCC(=O)c1cnn(-c2ccc(NC(=O)c3cn(CC(=O)NC4CCCN(C)C4)c4ccc(C)cc34)cc2)c1C (configuration not stated) | 71 | – |
| CCCC(=O)c1cnn(-c2ccc(NC(=O)c3cn(CC(=O)NC4CCN(C)CC4)c4ccc(C)cc34)cc2)c1C | 139 | – |
| CCCC(=O)c1cnn(-c2ccc(NC(=O)c3cn(CC(=O)N4CCCCC4CN4CCCC4)c4ccc(C)cc34)cc2)c1C (configuration not stated) | 100 | – |
| CCCC(=O)c1cnn(-c2ccc(NC(=O)n3cc(CCCC(=O)O)c4ccc(C)cc43)cc2)c1C | 47 | – |
| CCCC(=O)c1cnn(-c2ccc(NC(=O)c3cn(CC(=O)N4CCN(CC)CC4)c4ccc(C)cc34)cc2)c1C | 66 | – |
| CCCC(=O)c1cnn(-c2ccc(NC(=O)c3cn(CC(=O)NCCN(C)C)c4ccc(C)cc34)cc2)c1C | 92 | – |
| CCCC(=O)c1cnn(-c2ccc(NC(=O)c3cn(CC(=O)NCCN4CCCC4)c4ccc(C)cc34)cc2)c1C | 194 | – |
| CCCC(=O)c1cnn(-c2ccc(NC(=O)c3cn(CC(=O)N4CCN(CC5CC5)CC4)c4ccc(C)cc34)cc2)c1C | 29 | – |
| CCCC(=O)c1cnn(-c2ccc(NC(=O)c3cn(CCCC(=O)O)c4ccc(C)cc34)cc2)c1C | 24 | – |
| CCCC(=O)c1cnn(-c2ccc(NC(=O)c3c(C)n(CC(=O)O)c4ccc(C)cc34)cc2)c1C | 84 | – |
| CCCC(=O)c1cnn(-c2ccc(NC(=O)c3cn(CC(=O)N4CCN(C5CC5)CC4)c4ccc(C)cc34)cc2)c1C | 44 | – |
| CCCC(=O)c1cnn(-c2ccc(NC(=O)c3cn(CC(=O)O)c4cc(C)c(C)cc34)cc2)c1C | 5.1 | metabolised at 20 min [2]: 2%; metabolised at 20 min [3]: 4% |

Further compounds by falling IC50 [1], results first:

| IC50 [1] [nM] | Compound | also measured |
| --- | --- | --- |
| 1540 | CCOC(=O)c1c(C)nn(-c2ccc(C(=O)NCc3ccccc3OC)cc2)c1C | – |
| 574 | Cc1c(C(=O)CCC(F)(F)F)cnn1-c1ccc(NC(=O)c2cn(CC(=O)N3CCN(C)CC3)c3ccc(Cl)cc23)cc1 | metabolised at 20 min [2]: 3%; metabolised at 20 min [3]: 6% |
| 559 | CCCC(=O)c1cnn(-c2ccc3c(c2)OCCN3C(=O)c2cn(CC(=O)N3CCN(C)CC3)c3ccc(Cl)cc23)c1C | – |
| 480 | CCCC(=O)c1cnn(-c2ccc(OC(=O)c3cn(CC(=O)N4CCN(C)CC4)c4ccc(Cl)cc34)cc2)c1C | – |
| 275 | CCCC(=O)c1cnn(-c2cnc(NC(=O)c3cn(CC(=O)N4CCN(C)CC4)c4ccc(Cl)cc34)cn2)c1C | – |
| 272 | CCCC(=O)c1cnn(-c2ccc(NC(=O)c3cn(CC(=O)O)c4ccc(C)c(C)c34)cc2)c1C | – |
| 266 | CCCC(=O)c1cnn(-c2ccc(NC(=O)c3cn(CC(=O)N4CCN(C)CC4)c4ccc(Cl)cc34)c(C(N)=O)c2)c1C | – |
| 143 | CC(=O)c1cnn(-c2ccc(NC(=O)c3cn(CC(=O)N4CCN(C)CC4)c4ccc(Cl)cc34)cc2)c1C | metabolised at 20 min [2]: 47%; metabolised at 20 min [3]: 40% |
| 138 | CCCC(=O)c1cnn(-c2ccc(NC(=O)c3cn(CC(=O)N4CCN(C)CC4)c4cc(Cl)c(C)cc34)cc2)c1C | – |
| 124 | CCCC(=O)c1cnn(-c2ccc(NC(=O)c3cn(CC(=O)N(C)CCN4CCCC4)c4ccc(C)cc34)cc2)c1C | – |
| 121 | CCCCN1CCN(C(=O)Cn2cc(C(=O)Nc3ccc(-n4ncc(C(=O)CCC)c4C)cc3)c3cc(C)ccc32)CC1 | – |
| 115 | CCCC(=O)c1cnn(-c2ccc(NC(=O)c3cn(CC(=O)N4CCC(NC)CC4)c4ccc(C)cc34)cc2)c1C | – |
| 102 | CCCC(=O)c1cnn(-c2ccc(NC(=O)c3cn(CC(=O)N4CC(C)NC(C)C4)c4ccc(C)cc34)cc2)c1C (configuration not stated) | – |
| 99 | CCCC(=O)c1cnn(-c2ccc(NC(=O)c3cn(CC(=O)N4CCN(C)CC4)c4cc(Cl)c(Cl)cc34)cc2)c1C | – |
| 95 | CCCC(=O)c1cnn(-c2ccc(NC(=O)c3cn(CC(=O)N4CCCN(C)CC4)c4ccc(C)cc34)cc2)c1C | – |
| 94 | CCCC(=O)c1cnn(-c2ccc(NC(=O)c3cn(CC(=O)N4CCC(NC)C4)c4ccc(C)cc34)cc2)c1C (configuration not stated) | – |
| 94 | CCCC(=O)c1cnn(-c2ccc(NC(=O)c3cn(CC(=O)N(C)CCNC)c4ccc(C)cc34)cc2)c1C | – |
| 89 | CCCC(=O)c1cnn(-c2ccc(NC(=O)c3cn(CC(=O)N4CC5CCN(C)C5C4)c4ccc(C)cc34)cc2)c1C (configuration not stated) | – |

| IC50 [1] [nM] | Compound | also measured |
| --- | --- | --- |
| 88 | CCCC(=O)c1cnn(-c2ccc(NC(=O)c3cn(CC(=O)NC(C)CN(C)C)c4ccc(C)cc34)cc2)c1C (configuration not stated) | – |
| 86 | CCCC(=O)c1cnn(-c2ccc(NC(=O)c3cn(CC(=O)N4C[C@@H]5C[C@H]4CN5)c4ccc(C)cc34)cc2)c1C | – |
| 80 | CCOC(=O)c1c(C)nn(-c2ccc(NC(=O)Nc3ccccc3OCCCC(=O)O)cc2)c1C | – |
| 76 | CCCC(=O)c1cnn(-c2ccc(NC(=O)c3cn(CC(=O)N4CCN(C)CC4)c4ccc(C#N)cc34)cc2)c1C | – |
| 75 | CCCC(=O)c1cnn(-c2ccc(NC(=O)c3cn(CC(=O)N4CCN(C)CC4)c4ccc(Cl)cc34)c(C(=O)O)c2)c1C | – |
| 66 | CCCC(=O)c1cnn(-c2ccc(NC(=O)c3cn(CC(=O)N4CCN(CC(F)(F)F)CC4)c4ccc(C)cc34)cc2)c1C | – |
| 65 | CCCC(=O)c1cnn(-c2ccc(NC(=O)c3cn(CC(=O)N4CCCC(NC)C4)c4ccc(C)cc34)cc2)c1C (configuration not stated) | – |
| 61 | CCCC(=O)c1cnn(-c2ccc(NC(=O)c3cn(CC(=O)N[C@H]4CCNC4)c4ccc(C)cc34)cc2)c1C | – |
| 47 | CCCC(=O)c1cnn(-c2ccc(NC(=O)c3cn(CC(=O)N(C)C4CCN(C)C4)c4ccc(C)cc34)cc2)c1C (configuration not stated) | – |
| 46 | CCCC(=O)c1cnn(-c2ccc(NC(=O)c3cn(CC(=O)N4CCCC(N)C4)c4ccc(C)cc34)cc2)c1C (configuration not stated) | – |
| 33 | CCCC(=O)c1cnn(-c2ccc(NC(=O)c3cn(CC(=O)N4CC5CN(C)CC5C4)c4ccc(C)cc34)cc2)c1C (configuration not stated) | – |
| 27 | CCCC(=O)c1cnn(-c2ccc(NC(=O)c3cn(CC(=O)N4CCN(C)C(C)C4)c4ccc(C)cc34)cc2)c1C (configuration not stated) | metabolised at 20 min [2]: 45%; Papp [4]: 5.5 ×10⁻⁶ cm/s; metabolised at 20 min [3]: 65% |
| 26 | CCCC(=O)c1cnn(-c2ccc(NC(=O)c3cn(CC(=O)N4CCNCC4)c4ccc(C)cc34)cc2)c1C | – |
| 22 | CCCC(=O)c1cnn(-c2ccc(NC(=O)c3cn(CC(=O)N4CCN(C)CC4)c4ccc(OC)cc34)cc2)c1C | metabolised at 20 min [2]: 63%; metabolised at 20 min [3]: 68% |
| 17 | CCCC(=O)c1cnn(-c2ccc(NC(=O)Nc3cc(C)ccc3OCCCC(=O)O)cc2)c1C | – |
| 15 | CCCC(=O)c1cnn(-c2ccc(NC(=O)c3cn(CC(=O)N4C[C@@H]5C[C@@H](O)CN5C[C@@H]4C)c4ccc(C)cc34)cc2)c1C | metabolised at 20 min [2]: 25%; metabolised at 20 min [3]: 61% |
| 7 | CCCC(=O)c1cnn(-c2ccc(NC(=O)c3cn(CCC(=O)O)c4ccc(C)cc34)cc2)c1C | – |
| 0.9 | CCCC(=O)c1cnn(-c2ccc(NC(=O)c3cn(CC(=O)O)c4ccc(C)cc34)cc2)c1C | metabolised at 20 min [2]: 1%; metabolised at 20 min [3]: 5% |
